# Data published in ChEMBL document CHEMBL3627702, “Navigating CYP1A Induction and Arylhydrocarbon Receptor Agonism in Drug Discovery. A Case History with S1P1 Agonists” (J Med Chem, 2015).
# Columns and labels:
# [1] = Oral bioavailability in CD rat at 3 mg/kg; assay type: ADME, organism-based; conditions: in vivo
# Summary of the method: (§1)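 Male CD rats cannulated in the femoral and jugular veins, n = 3, crossover design. Day 1: 1 h iv infusion at 1 mg/kg (0.2 mg/mL in ≤5% DMSO/≥95% 10% Kleptose in saline, 5 mL/kg/h). Day 2: oral gavage at 3 mg/kg (0.6 mg/mL in 1% methylcellulose, 5 mL/kg). Blood assayed by LC–MS/MS after acetonitrile precipitation.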
# [2] = Half life in CD rat at 1 mg/kg, iv; assay type: ADME, organism-based; conditions: in vivo
# Summary of the method: (§2)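 Male CD rats carried femoral vein (dosing) and jugular vein (sampling) cannulae and recovered at least 2 days. They received a 1 h iv infusion at 5 mL kg−1 h−1, target 1 mg/kg, at 0.2 mg/mL in DMSO/10% Kleptose in saline (≤5%:≥95%). pH was adjusted to 8.0 if needed and the solution filtered. Definitive studies used n = 3 in crossover; others used single animals.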
# [3] = Volume of distribution at steady state in CD rat at 1 mg/kg, iv; assay type: ADME, organism-based; conditions: in vivo, read-out: Vdss; summary of the method: as §1
# [4] = Blood clearance in CD rat at 1 mg/kg, iv; assay type: ADME, organism-based; summary of the method: as §2
# [5] = Lipophilicity, log D of the compound at pH 7.4; assay type: physicochemical; conditions: buffer
# [6] = biological target: Sphingosine 1-phosphate receptor 3 (Homo sapiens, UniProt Q99500); test: Agonist activity at S1P3 receptor (unknown origin) expressed in RBL membranes assessed as GTPgammaS binding after 3 hrs; assay type: functional, cell membranes
# Summary of the method: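 Membranes from S1P3-expressing RBL cells were sucrose-gradient purified, used at 0.44 μg/well and coupled to WGA-coated SPA beads. Buffer was 20 mM HEPES, 10 mM MgCl2, 100 mM NaCl, pH 7.4, with 2 μg/well saponin. Precoupling was 30 min on ice. GDP was present at 5 μM final.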
# [7] = biological target: Sphingosine 1-phosphate receptor 1 (Homo sapiens, UniProt P21453); test: Agonist activity at S1P1 receptor (unknown origin) expressed in CHO-K1 cells assessed as beta-arrestin recruitment after 60 mins by chemiluminescence assay; assay type: cell-based; conditions: in the assay text read “after 90 mins” for “after 60 mins”
# Summary of the method: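 PathHunter CHO-K1 cells stably express S1P1 and β-arrestin 2 fused to complementing β-galactosidase fragments. Cells in pH 7.4 HEPES/NaHCO3 buffer with 0.1% pluronic and 0.1% BSA were added to DMSO compound plates at 1 × 10^4 cells/well. Incubation was 90 min at 37 °C/5% CO2, then 15 min at room temperature. Galacton Star/Emerald II detection mix was added for 60 min at room temperature, and luminescence was read.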
# CYP1A1 [8] = test: Induction of CYP1A1 mRNA expression in Sprague-Dawley rat hepatic microsomes at 30 mg/kg, po QD for 4 days relative to control; assay type: ADME, organism-based, Liver; conditions: read-out: FC
# Summary of the method: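 Male CD rats (226–325 g, n = 3) were dosed by oral gavage once daily for 4 days as a 1% w/v aqueous methylcellulose suspension (3–6 mg/mL, 5 mL/kg). At the end of the study, a left lateral liver lobe section was placed in RNALater and homogenised in TRIzol. RNA was purified, DNase-treated and converted to cDNA, and Cyp1a1 was read on low-density TaqMan arrays.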
# [9] = Dissociation constant, pKa of the compound; assay type: physicochemical
# CYP1A2 [10] = test: Induction of CYP1A2 mRNA expression in Sprague-Dawley rat hepatic microsomes at 30 mg/kg, po QD for 4 days relative to control; assay type: ADME, organism-based, Liver; conditions: read-out: FC
# [11] = Cmax in Sprague-Dawley rat at 30 mg/kg, po QD measured on day 1; assay type: ADME, organism-based; set-up: dose 30 mg/kg, route oral; conditions: in vivo
# Summary of the method: (§3)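 Male CD rats (226−325 g), n = 3, given the compound once daily by oral gavage for 4 days. Vehicle was 1% (w/v) methylcellulose aq suspension at 3−6 mg/mL, dosed at 5 mL/kg (target 15−30 mg/kg). Tail vein blood was taken on days 1 and 4 up to 24 h postdose. Blood was diluted 1:1 with water, extracted by acetonitrile protein precipitation and analysed by LC−MS/MS against calibration standards in diluted blood.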
# [12] = Cmax in Sprague-Dawley rat at 30 mg/kg, po QD measured on day 4; assay type: ADME, organism-based; set-up: dose 30 mg/kg, route oral; conditions: in vivo; summary of the method: as §3
# [13] = AUC in Sprague-Dawley rat at 30 mg/kg, po QD measured on day 1; assay type: ADME, organism-based; conditions: in vivo; summary of the method: as §3
# [14] = AUC in Sprague-Dawley rat at 30 mg/kg, po QD measured on day 4; assay type: ADME, organism-based; conditions: in vivo; summary of the method: as §3
# Rattus norvegicus [15] = test: Dose normalized AUC in Sprague-Dawley rat at 30 mg/kg, po QD measured on day 1; assay type: ADME, organism-based; conditions: in vivo; summary of the method: as §3
# Rattus norvegicus [16] = test: Dose normalized AUC in Sprague-Dawley rat at 30 mg/kg, po QD measured on day 4; assay type: ADME, organism-based; conditions: in vivo; summary of the method: as §3
# [17] = Intrinsic clearance in dog hepatocytes by LC-MS/MS analysis; conditions: read-out: CLH
# [18] = Intrinsic clearance in rat hepatocytes by LC-MS/MS analysis; conditions: read-out: CLH
# [19] = Intrinsic clearance in human hepatocytes by LC-MS/MS analysis; conditions: read-out: CLH
# CYP1A2 [20] = test: (§4) Induction of CYP1A2 mRNA expression in rat hepatic microsomes at 20 mg/kg, po QD for 4 days relative to control; assay type: ADME, organism-based, Liver; conditions: hepatic microsomes, read-out: FC
# Summary of the method: (§5)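 Male CD rats (226–325 g), n = 3, given test compound by oral gavage once daily for 4 days. Vehicle was 1% w/v methylcellulose aqueous suspension (3–6 mg/mL, 5 mL/kg); target dose 15–30 mg/kg. Liver from the left lateral lobe was put in RNALater, then TRIzol extraction and cDNA conversion; Cyp1a analysed on low-density arrays.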
# CYP1A1 [21] = test: (§6) Induction of CYP1A1 mRNA expression in rat hepatic microsomes at 20 mg/kg, po QD for 4 days relative to control; assay type: ADME, organism-based, Liver; conditions: hepatic microsomes, read-out: FC
# Summary of the method: (§7)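 Male CD rats, n = 3, received the compound once daily by oral gavage for 4 days in 1% methylcellulose suspension at 5 mL/kg. At necropsy a left lateral liver lobe section was stored in RNALater on ice. Tissue was TRIzol-homogenized, RNA purified, DNased and converted to cDNA. Cyp1a1 was read on low density arrays and expressed relative to control.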
# Hepatocyte [22] = test: Induction of CYP1A2 mRNA expression in rat hepatocytes at 10 uM by Taqman analysis relative to control; assay type: ADME, cell-based; conditions: 10 µM
# CYP1A1 [23] = test: (§8) Induction of CYP1A1 mRNA expression in rat hepatocytes at 10 uM by Taqman analysis relative to control; assay type: ADME, cell-based, Hepatocyte; conditions: read-out: FC
# Rattus norvegicus [24] = test: as §4; assay type: ADME, organism-based, Liver; conditions: microsomes, 96 h; summary of the method: as §5
# Rattus norvegicus [25] = test: as §6; assay type: ADME, organism-based, Liver; conditions: microsomes, 96 h; summary of the method: as §7
# Hepatocyte [26] = test: as §8; assay type: ADME, cell-based; conditions: 10 µM
# Sequence of Sphingosine 1-phosphate receptor 3 (Q99500 whole entry): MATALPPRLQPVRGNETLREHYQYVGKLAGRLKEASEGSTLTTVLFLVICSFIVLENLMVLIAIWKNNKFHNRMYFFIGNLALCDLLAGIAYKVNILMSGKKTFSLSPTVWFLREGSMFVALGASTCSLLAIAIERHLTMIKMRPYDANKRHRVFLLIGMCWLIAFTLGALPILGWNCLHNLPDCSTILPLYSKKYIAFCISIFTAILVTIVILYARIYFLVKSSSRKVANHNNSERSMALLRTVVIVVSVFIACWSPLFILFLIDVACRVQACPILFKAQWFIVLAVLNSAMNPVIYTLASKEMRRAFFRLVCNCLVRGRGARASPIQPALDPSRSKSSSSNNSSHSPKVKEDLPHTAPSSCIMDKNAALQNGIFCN
# Sequence of Sphingosine 1-phosphate receptor 1 (P21453 whole entry, the tested form may be a part): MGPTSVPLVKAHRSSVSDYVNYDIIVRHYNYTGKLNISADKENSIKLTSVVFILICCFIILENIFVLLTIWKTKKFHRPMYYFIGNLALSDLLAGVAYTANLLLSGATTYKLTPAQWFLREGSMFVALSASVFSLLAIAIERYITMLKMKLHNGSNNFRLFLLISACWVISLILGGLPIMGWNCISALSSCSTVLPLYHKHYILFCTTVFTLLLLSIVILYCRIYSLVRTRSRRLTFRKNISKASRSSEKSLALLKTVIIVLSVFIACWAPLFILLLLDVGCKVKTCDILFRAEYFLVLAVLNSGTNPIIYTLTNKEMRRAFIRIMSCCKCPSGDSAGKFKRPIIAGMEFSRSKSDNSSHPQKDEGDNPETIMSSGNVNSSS
compound,measurement,setting,value
Cc1c(-c2noc(-c3ccc(OC(C)C)c(C#N)c3)n2)ccc2c1CCN(C[C@@H](O)CO)C2,bioavailability,[1],56%
same,half-life,[2],1.7 h
same,Vd,[3],6.6 L/kg
same,clearance,[4],53 mL/min/kg
same,logD,[5],2.16
same,EC50,[6],> 31600 nM
same,EC50,[7],7.94 nM
same,fold induction at 96 h,CYP1A1 [8],62
same,pKa,[9],7.7
same,fold induction at 96 h,CYP1A2 [10],4.6
same,Cmax,[11],720 ng/mL
same,Cmax,[12],710 ng/mL
same,AUC,[13],7310 ng·h/mL
same,AUC,[14],7000 ng·h/mL
same,AUC/dose,Rattus norvegicus [15],15 kg·min/L
same,AUC/dose,Rattus norvegicus [16],15 kg·min/L
same,CLint scaled,[17],7.1 mL/min/kg
same,CLint scaled,[18],2.1 mL/min/kg
same,CLint scaled,[19],< 0.85 mL/min/kg
CC(C)Oc1ncc(-c2nc(-c3cccc4c3OCCNC4CCCC(=O)O)no2)cc1Cl (stereo in doubt; 6),fold induction at 96 h,CYP1A2 [20],2
same,fold induction at 96 h,CYP1A1 [21],2
same,fold change (FC),Hepatocyte [22],19
same,fold induction at 10 µM,CYP1A1 [23],43
CC(C)Oc1ncc(-c2nc(-c3cccc4c3OCCNC4CCCC(=O)O)no2)cc1Cl (stereo in doubt; 7),fold change (FC),Rattus norvegicus [24],1
same,fold change (FC),Rattus norvegicus [25],1
same,fold change (FC),Hepatocyte [22],8
same,fold change (FC),Hepatocyte [26],32
